Test results reported in ChEMBL document CHEMBL1125395, “Development of high-affinity 5-HT3 receptor antagonists. 1. Initial structure-activity relationship of novel benzamides” (J Med Chem, 1992).

What was measured:
[1] = target: T1, Serotonin 3 (5-HT3) receptor (Rattus norvegicus, UniProt P35563+Q9JJ16); assay: Displacement of the 5-hydroxytryptamine 3 receptor ligand [3H]GR-65630 from rat brain cortical membranes.; type: cell membranes, Membrane
T1 sequence (P35563 whole entry): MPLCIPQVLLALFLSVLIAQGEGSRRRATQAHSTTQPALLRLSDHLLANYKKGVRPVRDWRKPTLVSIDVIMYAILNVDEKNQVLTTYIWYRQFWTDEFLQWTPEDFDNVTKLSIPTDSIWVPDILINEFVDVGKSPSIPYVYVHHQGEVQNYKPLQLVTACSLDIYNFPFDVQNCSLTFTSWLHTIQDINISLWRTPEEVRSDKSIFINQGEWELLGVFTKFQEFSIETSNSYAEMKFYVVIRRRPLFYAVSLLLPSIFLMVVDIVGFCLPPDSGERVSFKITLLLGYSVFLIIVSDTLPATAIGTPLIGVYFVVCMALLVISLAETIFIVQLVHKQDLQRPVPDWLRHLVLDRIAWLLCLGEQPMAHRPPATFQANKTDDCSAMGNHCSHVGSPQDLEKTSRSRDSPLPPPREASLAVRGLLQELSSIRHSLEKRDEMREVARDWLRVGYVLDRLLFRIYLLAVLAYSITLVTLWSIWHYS
T1 sequence (Q9JJ16 whole entry): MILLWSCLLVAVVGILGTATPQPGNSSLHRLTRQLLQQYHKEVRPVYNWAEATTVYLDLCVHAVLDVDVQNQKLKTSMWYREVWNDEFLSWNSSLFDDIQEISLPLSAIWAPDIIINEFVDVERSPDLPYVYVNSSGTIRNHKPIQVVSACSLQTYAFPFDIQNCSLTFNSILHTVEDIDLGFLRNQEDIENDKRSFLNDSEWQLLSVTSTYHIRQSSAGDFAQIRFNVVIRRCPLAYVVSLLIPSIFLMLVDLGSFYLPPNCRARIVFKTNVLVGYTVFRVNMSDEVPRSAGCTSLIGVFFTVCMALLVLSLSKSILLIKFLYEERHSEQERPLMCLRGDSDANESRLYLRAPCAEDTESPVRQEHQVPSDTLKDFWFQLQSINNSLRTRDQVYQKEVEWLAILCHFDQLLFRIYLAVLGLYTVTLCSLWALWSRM
Procedure, shortened: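 Entorhinal cortex from frozen rat brains homogenized, spun 40000g 10 min in HEPES buffer (25 mM HEPES, CaCl2 5 mM, pH 7.4). Filtration, Tris pH 7.7 washes, scintillation counting. Four-six concentrations in triplicate; Ki via Cheng-Prusoff.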

[2] = test system: Mustela putorius furo; assay: Antiemetic activity (intravenous administration) against cisplatin-induced emesis in ferret, as the dose required to increase latency to first emetic bout by 100%; type: functional
Procedure, shortened: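 Nonfasted castrated male Fitch ferrets (1-2 kg) with jugular vein catheter implanted under pentobarbital ≥48 h earlier. Drug in 0.9% saline, 2 mL/kg iv, 30 min before and 45 min after cisplatin (3 mg/kg iv). Emetic latency recorded over 4 h; % increase vs tandem vehicle; dose raising mean latency 100%. 3-12 ferrets/dose, ≥3 doses, 95% confidence limits.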

[3] = test system: Mustela putorius furo; assay: Antiemetic activity (oral administration) against cisplatin-induced emesis in ferret, as the dose required to increase latency to first emetic bout by 50%; type: functional
Procedure, shortened: (§1)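 Nonfasted castrated male Fitch ferrets (1-2 kg), each used once. Drug dissolved/suspended in 0.5% methylcellulose in gelatin capsule, given po 60 min before cisplatin 3 mg/kg iv (via jugular catheter). Vehicle controls in tandem. Observed 4 h; emetic episodes and latency to first bout recorded. ED50 from 3-12 animals per dose, at least 3 doses, with 95% confidence limits.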

[4] = test system: Mustela putorius furo; assay: Antiemetic activity (oral administration) against cisplatin-induced emesis in ferret, as the dose required to reduce emetic episodes to 50% of control value; type: functional; procedure, shortened: as §1
[5] = test system: Mustela putorius furo; assay: Antiemetic activity (intravenous administration) against cisplatin-induced emesis in ferret, as the dose required to reduce emetic episodes to 50% of control value; type: functional
Procedure, shortened: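 Castrated male Fitch ferrets (1-2 kg, nonfasted), jugular catheter implanted ≥48 h prior. Compound in 0.9% saline iv (2 mL/kg) 30 min before and 45 min after cisplatin 3 mg/kg iv. Emetic episodes counted for 4 h post-cisplatin, % inhibition vs vehicle controls run in tandem; dose halving episodes from 4-10 animals/dose, ≥3 doses, 95% confidence limits.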

Work on `O=C(NC1CN2CCC1CC2)c1cc(Cl)cc2c1OCCCC2` (stereo unspecified) yielded a Ki [1] of 1.22 nM.
`O=C(N[C@@H]1CN2CCC1CC2)c1cc(Cl)cc2c1OC1(CCCCC1)C2` showed an ED100 [2] of 0.005 mg/kg, an ED50 [3] of 0.004 mg/kg and an ED50 [4] of 0.009 mg/kg. The ED50 [5] was 0.009 mg/kg and the Ki [1] was 0.19 nM.
With `O=C(NC1CCN2CCCC1C2)c1cc(Cl)cc2c1OCCCC2` (stereo unspecified) the Ki [1] was 63 nM.
Work on `COc1c(C(=O)NC2CN3CCC2CC3)cc(Cl)cc1C1CCCCC1` (stereo unspecified) yielded a Ki [1] of 6.09 nM.
Compound `O=C(N[C@H]1CN2CCC1CC2)c1cc(Cl)cc2c1OC1(CCCCC1)C2` has an ED100 [2] of 0.055 mg/kg, an ED50 [5] of 0.099 mg/kg and a Ki [1] of 0.89 nM.
In the case of `Nc1c(Cl)cc2c(c1C(=O)NC1CN3CCC1CC3)OCCCC2` (stereo unspecified), the Ki [1] is reported as over 100 nM.
With `O=C(NC1CN2CCC1CC2)c1cc(Cl)cc2c1OC1(CCCCC1)C2` (stereo unspecified) the ED100 [2] was 0.006 mg/kg, the ED50 [5] was 0.002 mg/kg and the Ki [1] was 1.07 nM.
For `CCN(CC)CCNC(=O)c1cc(Cl)c(N)cc1OC` [METOCLOPRAMIDE], the ED100 [2] was 2.1 mg/kg, the ED50 [3] was over 5 mg/kg and the ED50 [4] was 6.17 mg/kg. For the same compound, the ED50 [5] was 1.45 mg/kg and the Ki [1] was 995 nM.
Work on `Cc1nccn1CC1CCc2c(c3ccccc3n2C)C1=O` (stereo unspecified) [ONDANSETRON] yielded an ED100 [2] of 0.015 mg/kg, an ED50 [3] of 0.031 mg/kg and an ED50 [4] of 0.28 mg/kg. It also gave an ED50 [5] of 0.008 mg/kg.
`CN1C2CCCC1CC(NC(=O)c1nn(C)c3ccccc13)C2` (stereo unspecified) [GRANISETRON] was tested, and the ED100 [2] was 0.082 mg/kg, the ED50 [3] was 0.117 mg/kg and the ED50 [4] was 0.119 mg/kg. The ED50 [5] was 0.226 mg/kg.
`CCC(C)Oc1c(C(=O)NC2CN3CCC2CC3)cc(Cl)cc1C1CCCCC1` (stereo unspecified) gave a Ki [1] of over 30 nM.
With `CN1CC2CCC1CC(OC(=O)c1c[nH]c3ccccc13)C2` (stereo unspecified) the Ki [1] was 1.66 nM.
`COc1ccc(Cl)cc1C(=O)NC1CN2CCC1CC2` (stereo unspecified) showed a Ki [1] of 46.8 nM.
`CC1(C)CCCc2cc(Cl)cc(C(=O)NC3CN4CCC3CC4)c2O1` (stereo unspecified) gave a Ki [1] of 15.6 nM.
`O=C(NC1CN2CCC1CC2)c1cc(Br)cc2c1OCCCC2` (stereo unspecified) showed a Ki [1] of 2.16 nM.
With `O=C(NC1CN2CCC1CC2)c1cc(Cl)cc2c1OCCCCC2` (stereo unspecified) the Ki [1] was 4.7 nM.
`COc1cc(N)c(Cl)cc1C(=O)NC1CN2CCC1CC2` (stereo unspecified) [ZACOPRIDE] showed a Ki [1] of 1.5 nM.
With `O=C(NC1CN2CCC1CC2)c1cccc2c1OCCCC2` (stereo unspecified) the Ki [1] was 13.8 nM.
